This is an account of results in ChEMBL document CHEMBL4513216, “Probing the Open Global Health Chemical Diversity Library for Multistage-Active Starting Points for Next-Generation Antimalarials” (ACS Infect Dis, 2020).

This data set in a line: Toxicity liver stage against HepG2, at 10uM. The format is cell-based. As to conditions: human, HepG2-A16-CD81EGFP cells; read-out: INHIBITION
Also noted: test concentration 10 uM, cell line HepG2-A16-CD81EGFP. In outline: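 Uninfected HepG2-A16-CD81EGFP cells, 3 × 10^3 per well, 1536-well, plated on prespotted compound at 10 μM final, parasite-free screening media added to match infected plates; puromycin 10 μM positive, DMSO 0.5% negative; run in parallel with 48 h PbLuc assay at 37 °C, 5% CO2; viability by CellTiter-Glo luminescence, normalized to controls.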

As to `Cc1ccccc1-c1noc(CN2CCOC(Cn3cccn3)C2)n1` (stereo unspecified), the cytotoxicity at 10 µM is -5.04%. Regarding `COc1ccc(CNCc2nnc3n2CC(C(F)(F)F)CC3)cc1` (stereo unspecified), the cytotoxicity at 10 µM turned out to be 3.27%. In the case of `CC(C)Nc1nc(-c2ccccc2)nc2c1CCN(C(=O)C1CC1)CC2`, the cytotoxicity at 10 µM was -108%. In the case of `c1ccc(Cc2noc(CN3CCc4c(ncn4C4CC4)C3)n2)cc1`, the cytotoxicity at 10 µM worked out at 2.1%. `NC(=O)NC(=O)CCn1ccc(-c2ccc(F)cc2)n1`: the cytotoxicity at 10 µM turned out to be 4.19%.

As to `CCNc1nc(-c2cccnc2)c(-c2ccnc(N3CCCC3)n2)s1`, the cytotoxicity at 10 µM is -5.14%. Take `CCCn1nccc1-c1cc(C2CCN(S(C)(=O)=O)CC2)nc(C)n1`: the cytotoxicity at 10 µM was -10.7%. With `CC(=O)Nc1ccc(CNC2CCCSC2)cc1` (stereo unspecified), the cytotoxicity at 10 µM was -10.5%. `COc1ccc(N2CCC(N(C)C(C)C(=O)N(C)C)CC2)cc1` (stereo unspecified): the cytotoxicity at 10 µM turned out to be 11%. On to `Cc1cc(C)c(CNC(=O)Cc2ccc3c(c2)CCCC3)c(=O)[nH]1`, for which the cytotoxicity at 10 µM was -7.39%.

As to `CNC(=O)[C@@H](C1CCCCC1)N1CCC[C@H]1C(=O)NCCN1CCCC1`, the cytotoxicity at 10 µM was -4.31%. For `Cc1nn(C)c2ncc(S(=O)(=O)N3CCCN4CCCC4C3)cc12` (stereo unspecified), the cytotoxicity at 10 µM was -0.334%. Turning to `CN(C)C(=O)N1CCCn2nc(CNC(=O)CCc3cccs3)cc2C1`, the cytotoxicity at 10 µM was -5.04%. For `CNC(=O)c1nc2c(s1)CCN(C(=O)Cc1ccc(OC)cc1)CC2`, the cytotoxicity at 10 µM was found to be 4.76%.

As for `Cc1cc(C(=O)N2CCN(Cc3ccsc3)CC2)n(C)n1`, the cytotoxicity at 10 µM is 1.98%.

As for `COc1ccc(C(=O)N2CCCC(NC(=O)C(C)C)C2)c(O)c1` (stereo unspecified), the cytotoxicity at 10 µM came out at 0.301%. For `COC[C@@H]1CCC[C@@]12CN(Cc1ccco1)CCO2`, the cytotoxicity at 10 µM came to 2.03%. Under `COc1ccc(CN2C[C@H]3CC[C@@H](C2)N(S(C)(=O)=O)C3)cc1` stands -5.75%; under `CCCc1nc(N2CC[C@@H](c3ccc4c(c3)OCO4)[C@H](O)C2)no1`, -9.87%; under `Cc1cc(CN(C)C(=O)NC2CCN(Cc3ccccc3)C2)no1` (stereo unspecified), -0.421%. Consider `CCOCC1COCCC12CCN(C(=O)CCOC)CC2` (stereo unspecified), for which the cytotoxicity at 10 µM is -6.4%.

Take `O=C(c1cccnc1)N1CCc2c(nc(N3CCCC3)[nH]c2=O)C1`: the cytotoxicity at 10 µM was 4.51%. For `O=C(N[C@@H]1CCC[C@@H](N2CCCC2)[C@@H]1O)c1cnn2cccnc12`, the cytotoxicity at 10 µM is 10.6%. With `COCC(O)CN1CC(C)(C)CN(C(=O)CCc2ccccc2)CC1=O` (stereo unspecified), the cytotoxicity at 10 µM is -1.83%. On to `COc1cccc2c1ccn2CCNC(=O)CCNc1ncccn1`, for which the cytotoxicity at 10 µM is -6.27%.

`CCCc1n[nH]c(C2CN(CCC(F)(F)F)CCO2)n1` (stereo unspecified): the cytotoxicity at 10 µM was -13.9%. In the case of `O=C(C1CCC1)N1CCC2(CC1)CNCCO2`, the cytotoxicity at 10 µM is -4.29%. `CC(=O)N1CCCCCC1C1CCN(Cc2nc(C(C)C)no2)CC1` (stereo unspecified): the cytotoxicity at 10 µM is 6.27%. As to `CC(C)N(C)Cc1nnc2n1CCN(Cc1ccncc1)CC2`, the cytotoxicity at 10 µM was -2.42%. Under `Cc1cc(O)c(OCC(=O)Nc2nc3c(s2)CCCC3)cn1` stands 12.8%. Consider `O=C(CN1CCCCC1C1OCCO1)Nc1ccc(F)c(F)c1` (stereo unspecified), for which the cytotoxicity at 10 µM is -3.53%.

Consider `Cc1ccc(CN2C[C@@H]3CCCO[C@@H]3[C@H](N(C)Cc3ccco3)C2)o1`, for which the cytotoxicity at 10 µM was found to be 6.43%. The figure for `Cc1nnc2n1CCN(C(=O)c1cc(Cl)c(Cl)n1C)C2` is -4.05%. Under `Cc1cc(F)ccc1OC1(C(=O)O)CCN(Cc2cccnc2N)CC1` stands -1.83%; under `Cc1c(C(=O)NCC2CCCO2)nnn1-c1cccc2c1CCN(C)C2` (stereo unspecified), 1.96%. The figure for `COc1ccc(OC2CCN(C(=O)c3ccc(C(C)=O)s3)CC2)cc1` is 3.58%; for `Cn1cccc1C(O)CNS(=O)(=O)c1ccccc1Br` (stereo unspecified) it is -11.1%. For the compound `CNc1ccc(CC2CCCN(C(=O)c3cncnc3C)C2)nn1` (stereo unspecified), the cytotoxicity at 10 µM was 5.99%. `Cc1[nH]ncc1C(C)NCc1cccnc1` (stereo unspecified): the cytotoxicity at 10 µM was -0.98%. Take `Cc1cc(NCCCC(F)(F)F)n2nc(C)cc2n1`: the cytotoxicity at 10 µM was determined as 0.894%. For the compound `c1ccc(Oc2ccc(OC34CCCN(CC3)C4)cc2)cc1` (stereo unspecified), the cytotoxicity at 10 µM came to 0.741%. Under `Cc1csc(CNc2cnc3c(c2)c(C)nn3C)n1` stands 0.739%. Turning to `O=C(O)c1nnn(Cc2cccc(C(F)(F)F)c2)c1-c1cccnc1`, the cytotoxicity at 10 µM amounted to 6.46%. Take `CC1CCCCN1C(=O)c1coc(COc2cccc3cnccc23)n1` (stereo unspecified): the cytotoxicity at 10 µM was -143%.

`O=C1COC2(CCN(Cc3cccs3)CC2)CN1c1ccsc1`: the cytotoxicity at 10 µM was -125%. For the compound `Cc1cccc(CN2C[C@@H]3CN(C(=O)[C@H]4CCCO4)C[C@@H]3C2=O)c1`, the cytotoxicity at 10 µM came out at 9.95%.

As to `c1ccc2sc(N3CCCN(c4ncnc5c4CCNC5)CC3)nc2c1`, the cytotoxicity at 10 µM amounted to 31.2%. On to `NC(=O)NC(=O)CCSCc1coc(-c2ccc(F)cc2)n1`, for which the cytotoxicity at 10 µM was -7.45%.

As for `COC(=O)CN(C(=O)c1ccc(-n2ccnc2)cc1)C1CCCC1`, the cytotoxicity at 10 µM was -7.28%. `O=C(NC1(c2nnn(CC3CC3)n2)CCCC1)c1ccccc1`: the cytotoxicity at 10 µM stood at 6.48%. On to `CN(C)c1cc2c(nn1)CCN(C(=O)c1cc3ccccc3o1)C2`, for which the cytotoxicity at 10 µM is -5.39%.

`Cc1cc(C)n2c(CNCCNc3ccccc3)cnc2n1`: the cytotoxicity at 10 µM was -144%. The figure for `CC(NC(=O)N1CCCN(C)CC1)c1ccc2c(c1)OCCO2` (stereo unspecified) is -6.36%; for `Cc1ccc(NC(=O)CCc2cnn(C)c2)cc1F` it is -1.69%; for `c1ccc(OCCCN2CCN(c3ccc4nncn4n3)CC2)cc1` it is -0.421%. Turning to `Cc1noc(C2CCCN2C(=O)C2CCC2)n1` (stereo unspecified), the cytotoxicity at 10 µM was -12.4%.

With `CS(=O)(=O)CCNC(=O)c1cc2ccccc2nc1N1CCCC1`, the cytotoxicity at 10 µM was -6.78%. The figure for `CC1CN(CC(=O)NCc2ccccn2)CCN1Cc1nccn1C` (stereo unspecified) is -4.07%; for `OCC1CCCN1c1cc(NCc2ccc(Cl)s2)ncn1` (stereo unspecified) it is -2.96%. In the case of `COCc1cncc2c1CCN(C(=O)c1ccc(C)o1)C2`, the cytotoxicity at 10 µM was 0.388%. Regarding `O=C(Cc1ccsc1)NC1CCc2c(ccc(=O)n2CC2CC2)C1` (stereo unspecified), the cytotoxicity at 10 µM worked out at 8.88%. With `CNS(=O)(=O)CCN1CC(c2ccccc2)(c2ccccc2)CCC1=O`, the cytotoxicity at 10 µM is -7.91%.

For the compound `CCn1cc(Cl)c(C(=O)NCCOC)n1`, the cytotoxicity at 10 µM is 7.05%. `COc1cccc(N2CCN(CC[C@H](O)c3ccccc3)CC2=O)c1`: the cytotoxicity at 10 µM amounted to 3.61%.

As to `CCN1CCc2c(CNC(=O)c3nccn3C)cncc2C1`, the cytotoxicity at 10 µM is -109%. On to `COc1ccccc1-c1ncc(CN2C[C@@H](N(C)C)[C@H](C(C)C)C2)s1`, for which the cytotoxicity at 10 µM was -12.3%. Regarding `O=c1[nH]ncc(NCCOc2cccc(Br)c2)c1Cl`, the cytotoxicity at 10 µM was determined as 41.8%.

Consider `O[C@@H]1CCN(CC2CCOC2)[C@H]1Cc1ccccc1` (stereo partly specified), for which the cytotoxicity at 10 µM was -7.98%. For `CN(C)CCNC(=O)CCn1ncc2c(Cl)cccc21`, the cytotoxicity at 10 µM came to 5.92%. As to `CCOc1ccc(N2CCCN=C2NC(=O)c2cccc(OC)c2)cc1`, the cytotoxicity at 10 µM stood at 5.2%. For `CC(C)[C@@H]1CN(Cc2cnc3c(S(C)(=O)=O)cnn3c2)C[C@H]1N(C)C`, the cytotoxicity at 10 µM is -3.5%. Take `CS(=O)(=O)N1CCN(c2cnnc(N3CCCC3)c2)CC1`: the cytotoxicity at 10 µM worked out at 2.24%.

As for `Cc1ccc(OCc2cccc(C(=O)N(C)CCC#N)c2)cn1`, the cytotoxicity at 10 µM was -3.3%. The figure for `Cc1cc(CCC(=O)NCc2ncc[nH]2)ccc1Br` is -18.1%.

Turning to `CCc1[nH]c2c(CNC(=O)[C@@H]3CCCN3C)cc(C)cc2c1C`, the cytotoxicity at 10 µM was -3.33%. Take `CNc1ncc(C(=O)N2CCOC(C(=O)Nc3ccccc3)C2)cn1` (stereo unspecified): the cytotoxicity at 10 µM is -4.35%. For the compound `CCS(=O)(=O)N1CCC2(CC1)CC(CC(=O)NC1CC1)c1ccccc12` (stereo unspecified), the cytotoxicity at 10 µM is -1.72%. As to `CC(C)c1nn(C)c(N2CCOCC2)c1CNC(C)c1ccccn1` (stereo unspecified), the cytotoxicity at 10 µM is -6.56%. Take `COc1ccc(CN2C[C@H]3CC[C@@H](C2)N(S(=O)(=O)C2CC2)C3)cc1`: the cytotoxicity at 10 µM is -1.12%.

Turning to `CN(C)C[C@@H]1C[C@@H]2CN(c3ncc(F)cn3)CC[C@@H]2N1C`, the cytotoxicity at 10 µM came to 4.53%.

In the case of `CCC(C)NC(=O)c1cc(S(=O)(=O)N(C)C)c(C)s1` (stereo unspecified), the cytotoxicity at 10 µM was -2.75%. Turning to `CN(Cc1cc2n(n1)CCNC2)Cc1n[nH]c2c1CCC2`, the cytotoxicity at 10 µM is 5.04%. Regarding `COCC(=O)N1C[C@H]2CNC[C@@]2(C(=O)NCc2c(C)noc2C)C1`, the cytotoxicity at 10 µM was determined as 0.753%. For the compound `CCn1cc(CN2CCN(C(=O)c3cc(C)c(C)s3)CC2)c(C)n1`, the cytotoxicity at 10 µM amounted to 2.07%. Under `CCN1CCCC1Cn1ccc2ccc(C(=O)OC)cc2c1=O` (stereo unspecified) stands -7.86%. As to `CCOc1ccc(NC2CCN(C3CC3)C2=O)cn1` (stereo unspecified), the cytotoxicity at 10 µM was -0.387%. On to `O=C(Nc1ccc(F)cc1)C1CNCCN1C(=O)CCc1cccnc1` (stereo unspecified), for which the cytotoxicity at 10 µM stood at 2.06%. Under `CCOc1ccc(NC(=O)CN2CCN(c3nccn3C)CC2)cc1` stands 4.05%.

On to `Cn1cc(CCC(=O)N2CCCN(c3ncccc3C#N)CC2)cn1`, for which the cytotoxicity at 10 µM came to 2.88%. As for `O=c1c(NCCNCCO)c(N2CCN(c3ccc(F)cc3)CC2)c1=O`, the cytotoxicity at 10 µM was -5.46%. Turning to `O=C1COC2(CCN(C(=O)c3ccoc3)CC2)CN1Cc1cccnc1`, the cytotoxicity at 10 µM was found to be 5.29%.

Take `CCOCC1CN(C(=O)c2cccs2)Cc2nn(C)cc21` (stereo unspecified): the cytotoxicity at 10 µM is -1.63%.

As to `COc1cc2cc(C(=O)O)n(C)c2cc1OC`, the cytotoxicity at 10 µM came to 1.03%.

`CNC(=O)c1cccc(NCCOc2ccc(CC#N)cc2)c1C`: the cytotoxicity at 10 µM is -0.662%. Regarding `CO[C@H]1CCN(C2CCOCC2)C[C@@H]1Cc1ccccc1`, the cytotoxicity at 10 µM came to 3.11%. As for `COc1ccccc1CN(CC1CCCO1)C(=O)c1scnc1C` (stereo unspecified), the cytotoxicity at 10 µM was determined as 2.01%.
